Screening results from PubChem BioAssay.
Hits are enriched below; roughly 2.6% of the tested compounds scored in any of these assays.
Xi reactivation: activators of inactive X chromosome reactivation, primary screen, imaging, XiGFP fibroblasts, GFP high-content imaging, set 2. activation, % at 7.58 µM. actives 0.055% (n = 360,000). XiGFP mouse fibroblasts, % GFP-positive cells imaging, 3 d; cells co-treated with 5-aza-dC sensitizer; scaled so ellipticine positive control = 100%;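 active = mean normalized replicate activation at least 10% and every replicate at or above 10%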;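 also: 0% = median of on-plate neutral control wells and 100% = ellipticine 6 µM median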
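material = 68-5-11 XiGFP fibroblast line | medium = DMEM plus 5-aza-dC sensitizer | schedule = 3 days compound exposure | benchmarks = positive control ellipticine, 6 µM final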
dFosB activator: activators of delta FosB homodimer, primary screen, biochemical, fluorescence polarization, TAMRA-CDK5 oligo, single point. activation, % at 25 µM. actives 0.99% (n = 340,000). purified delta FosB; percent of positive-control signal above neutral wells. AID 493131, 2011. Protein FosB (Mus musculus), P13346;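 active = mean activation above about 17%, with every replicate also reaching it, limit read from the data, passing the limit was not always enough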
rRNA inh HTS: reduced GFP signal of wild-type E. coli, primary screen, bacterial rRNA inhibitor project, GFP/RFP fluorescence, OD600, single point. E. coli WT GFP vs humanized-ribosome RFP mutants, 24 h; hits give low values; DMSO median 0, no signal -100. GFP signal change (wild-type ribosome), % (test concentration not listed). actives 1.6% (n = 350,000). AID 720706, 2013;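 active = significant combined selectivity score with lowered wild-type GFP, culture density cut under 30%, mutant RFP and density less affected; inactive = any of these conditions unmet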
SR-BI HDL uptake: inhibitors of SR-BI mediated HDL lipid uptake, primary screen, ldlA[mSR-BI] cells, fluorescence, single point. Scavenger receptor class B member 1 (Mus musculus), Q61009. ldlA[mSR-BI] CHO cells, DiI-HDL uptake fluorescence, 3 h. inhibition, % at 12.5 µM. actives 0.96% (n = 320,000). AID 488896, 2010;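 active = mean replicate inhibition of at least 70% and a set share of replicates each scoring 70 or more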;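 also: 0% = median of neutral control wells and 100% = median of positive control wells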
Target sequence (Q61009 whole entry, looked up): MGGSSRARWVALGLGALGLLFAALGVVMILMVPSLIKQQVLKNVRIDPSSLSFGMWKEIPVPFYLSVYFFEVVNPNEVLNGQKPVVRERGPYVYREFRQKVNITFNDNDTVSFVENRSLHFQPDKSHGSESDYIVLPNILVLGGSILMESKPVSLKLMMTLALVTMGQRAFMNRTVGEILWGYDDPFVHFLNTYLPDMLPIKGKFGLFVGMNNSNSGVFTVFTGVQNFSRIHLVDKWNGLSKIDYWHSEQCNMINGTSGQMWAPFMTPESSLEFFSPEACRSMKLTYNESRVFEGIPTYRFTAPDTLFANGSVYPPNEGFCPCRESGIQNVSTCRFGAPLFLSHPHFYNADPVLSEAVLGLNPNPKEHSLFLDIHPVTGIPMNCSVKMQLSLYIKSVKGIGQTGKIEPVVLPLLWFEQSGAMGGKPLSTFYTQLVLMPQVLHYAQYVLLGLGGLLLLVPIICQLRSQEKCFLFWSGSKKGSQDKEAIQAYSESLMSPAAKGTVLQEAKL
PvdQ inh: P. aeruginosa PvdQ acylase inhibitors, primary screen, biochemical, fluorescence, plate reader and imaging, single point; purified PvdQ acylase; inhibition, % at 10 µM; actives 0.063% (n = 340,000); in the data active = inhibition above about 30%, passing the limit was not always enough;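 also: 0% = vehicle neutral wells and 100% = reference inhibitor wells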
SR-BI uptake up: activators of SR-BI mediated DiI-HDL uptake, primary screen, ldlA[mSR-BI] CHO cells, DiI fluorescence; 3 h; 100 = double the neutral-control signal; activation, % at 12.5 µM; actives 0.096% (n = 320,000); AID 504775, 2011;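 active = mean replicate activation of at least 60% and every replicate at or above 60%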;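 also: 0% = median plate neutral-control signal and 100% = twice that signal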
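System: CHO ldlA[mSR-BI] cells / Medium: HEPES-buffered (25 mM, pH 7.4) F12 plus 0.5% BSA / Probe or stimulus: labelled HDL, 10 µg/mL / Doses: single compound concentration, delivered by pin transfer / Schedule: 3 h, 37 °C / Measured by: DiI fluorescence, bottom read / Measure: cell-associated DiI fluorescence as measure of HDL uptake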
* hit, by the source's call; i = inactive; x = not tested or not shown.

SMILES	Xi reactivation	dFosB activator	rRNA inh HTS	SR-BI HDL uptake	PvdQ inh	SR-BI uptake up
C=CCn1cccc(C(=O)Nc2ccc(C)cc2)c1=O	0.2	-2.3	-5.7	-0.1	-9.6	0.1
CCOc1ccc(CCNC(=O)c2nnn(CC(=O)Nc3ccccc3C)c2N)cc1OCC	0.0	15.5	1.1	37.8	-12.4	-37.8
COc1cc(NCCCCCCN)c2ncccc2c1OC	0.3	18.0*	39.6	-1.3	-2.4	1.3
O=C(c1ccc2c(=O)n3c(nc2c1)CCCCC3)N1CCN(Cc2ccccc2)CC1	x	-9.4	x	-23.5	-0.9	23.5
CC(C)(C)NC(=S)NNC(=O)c1ccncc1	0.0	2.5	5.9	-185.1	0.1	185.1*
O=C(Cc1ccsc1)NCC(c1ccco1)N1CCCCC1 (configuration not stated)	x	-0.8	x	-27.9	-13.5	27.9
COc1ccc(NS(=O)(=O)c2cc(NC(=O)c3ccc(=O)[nH]n3)ccc2N2CCOCC2)cc1	0.0	-3.5	-27.4*	-12.6	-13.6	12.6
Cc1ccc(/C=C/C(=O)c2ccc(O)cc2)cc1	0.0	-18.1	-27.3*	x	-5.2	x
Cc1c(C(=O)N2CCCC2)oc2ccc(Br)cc12	0.4	-23.1	-30.1*	18.0	-13.4	-18.0
CCNC(=O)C[C@@H]1CC[C@H]2[C@H](COc3ccc(NC(=O)c4ccc(F)c(F)c4)cc3C(=O)N2C)O1	0.0	x	-1.4	x	x	x
COc1ccc2c(=O)c3c(=O)n(Cc4ccco4)c(-c4ccccc4)nc3oc2c1	x	-16.4	x	34.4	-3.2	-34.4
Cc1ccc2nc(C)c3c(c2c1)OC(C(C)(Cl)Br)C3 (configuration not stated)	0.1	-10.1	-9.5	33.3	-7.9	-30.8
Nc1c(C(=O)c2ccccc2)sc2nsc(SCCN3CCOCC3)c12	0.2	x	-27.1*	x	x	x
COc1cc(/C=C/C(=O)OCC(=O)N2CCCc3ccccc32)ccc1O	-0.1	-0.4	x	22.1	9.2	-22.1
OC(CN1CCOCC1)Cn1c(-c2cccc(Cl)c2)nc2ccccc21 (configuration not stated)	x	-0.5	x	18.2	31.9*	-18.2
COc1ccc(C(=O)NCC(=O)N/N=C/C(C)=C/c2ccccc2)cc1OC	0.0	-4.3	x	40.7	2.1	-40.7
CCOc1ccc(N(CC(=O)NCc2ccccc2)S(=O)(=O)c2ccc(C)cc2)cc1	0.3	0.3	-1.6	x	-2.7	x
CCc1ccc(C(=O)CN2C(=O)NC3(CCCCCC3)C2=O)cc1	0.0	-2.9	8.6	-7.8	-10.6	7.8
O=C(NC1CCCCCCC1)c1cc([N+](=O)[O-])ccc1Cl	0.0	5.0	-3.8	-1.6	42.3*	1.6
CN(c1ccc(C(=O)N2CCN(Cc3ccccc3)CC2)cc1)S(=O)(=O)c1ccc(Cl)cc1	0.0	-15.8	-10.3	78.7*	0.1	-78.7
CC/C(=N\Nc1ccc([N+](=O)[O-])cc1[N+](=O)[O-])c1ccc(O)cc1	0.0	-8.6	-1.0	75.7*	-10.2	-75.7
COCCSc1ccccc1C(=O)Nc1cc([N+](=O)[O-])ccc1OC	0.4	1.9	8.9	82.9*	-4.7	-82.9
COc1cc(N(C)C)ccc1C=c1c2ccccc2n2c1cc(-c1ccccc1)[n+]2C	1.1	234.5*	-76.7	-34.1	-15.6	34.1
COc1cc(C(=O)Oc2ccccc2/C=N/NC(=O)c2ccc(C)c(Cl)c2)cc(OC)c1OC	0.4	-3.2	x	114.7*	1.9	-114.7
COCCNC(=O)C[C@@H]1CC[C@@H]2[C@H](COc3ccc(NC(C)=O)cc3C(=O)N2C)O1	0.2	x	0.9	x	x	x
SMILES	Xi reactivation	dFosB activator	rRNA inh HTS	SR-BI HDL uptake	PvdQ inh	SR-BI uptake up
O=C(Nn1c(COc2ccccc2)nc2ccccc2c1=O)C(Cl)(Cl)Cl	0.0	-3.0	-15.3*	13.5	13.3	-13.5
COC(=O)c1cc2oc3ccccc3c2n1Cc1ccccn1	x	-5.2	-44.0*	-6.7	-9.4	6.7
Cc1nnc2ccc(-c3cccc(NC(=O)Cc4cccs4)c3)nn12	0.1	-32.4	-9.0	x	-5.1	x
CCC(=O)N1c2ccc(S(=O)(=O)N3CCN(c4ccccc4Cl)CC3)cc2CC1C (configuration not stated)	0.0	-0.5	-4.2	0.5	-12.5	-0.5
COc1ccc2cc3[n+](cc2c1O)CCc1cc2c(cc1-3)OCO2	0.0	x	5.6	x	x	x
COC(=O)c1cc(C(=O)OC)n(Cc2ccc(F)cc2)c1C	0.0	-8.1	-40.5*	38.9	5.5	-38.9
Cc1ccc(C(=O)NNC(=O)c2ccc3ccccc3c2O)cc1	0.0	0.6	-27.3*	111.1*	0.7	-111.1
O=C(NNC(=O)C1CCN(S(=O)(=O)c2ccccc2)CC1)c1ccccc1O	0.6	-4.1	1.1	83.1*	5.4	-83.1
O=C(O)[C@H]1CCCC[C@H]1C(=O)Nc1ccc(Nc2ccccc2)cc1	x	1.0	x	-26.7	-9.8	26.7
COc1ccc(Nc2nnc(-c3ccc(C(N)=O)cc3)c3ccccc23)cc1	0.0	-7.8	-37.9*	65.6	-5.4	-65.6
Cc1ccc(NC(=O)CSc2nnc(NC(=O)C3CC3)s2)cc1C	-0.1	8.4	0.5	x	2.0	x
O=C(Nc1c(F)cccc1F)c1ccc2c(c1)CCN2S(=O)(=O)c1ccccc1	0.0	-4.0	-1.8	38.6	-5.1	-38.6
CCc1ccc(N(C(=O)c2csnn2)C(C(=O)NC(C)(C)C)c2ccccn2)cc1 (configuration not stated)	0.1	-7.9	12.7	-16.6	-26.5	16.6
CSc1nnc(-c2ccc([N+](=O)[O-])cc2)o1	0.1	-3.7	10.2	-1.8	57.6*	1.8
COc1ccc(S(=O)(=O)N2CCN(c3ncccn3)CC2)cc1	0.0	4.4	19.9	-11.3	-12.6	11.3
COc1ccc2c(CC(=O)Nc3ccccc3N3CCOCC3)coc2c1	x	-2.3	-27.4*	2.4	-12.4	-2.4
CCCNC(=O)N1[C@H](C#N)[C@@H](c2ccccc2-c2cccc(C)c2)[C@@H]1CO	0.0	x	-14.2	x	x	x
